These results are taken from ChEMBL document CHEMBL1123309, “Esters and lactones of phenolic amino carboxylic acids: prodrugs for iron chelation” (J Med Chem, 1986).

The structures appear in SMILES notation. A value given as a limit tells only on which side of the number the result lay.

One may read the LD50 as the dose expected to kill half of the subjects tested.

Data set [1] deals with Mus musculus. Nature of the data set: BDF1 male mice were administered with 200 mg/kg po and percent change in iron levels was determined in Spleen. Type of data set: functional. The procedure, abridged:
(§1)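 Hypertransfused male BDF1 mice (canine red cells, washed and heated at 50 °C for 30 min) were dosed orally for 7 days with compound in distilled water or a fine suspension with Polysorbate 80 (2% final). Daily group urine and pooled feces (1 N HCl digest, 90 °C, 30 min, triplicate) were collected, and liver and spleen were homogenized. Iron was measured by atomic absorption and reported as % change vs transfused control.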

For data set [2], the system named is Mus musculus. Nature of the data set: BDF1 male mice were administered with 200 mg/kg poand percent change in iron levels was determined in Urine. Type of data set: functional. The procedure, abridged:
as §1

Data set [3] deals with Mus musculus. The data set can be described thus: BDF1 male mice were administered with 200 mg/kg ip and percent change in iron levels was determined in Liver. Type of data set: functional. To be noted: route intraperitoneal. Put shortly: (§2)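 Male BDF1 mice made iron-overloaded by transfusion of washed, heat-treated (50 °C, 30 min) canine red cells. Dosing began 2 days after the last transfusion, once daily for 7 days, in distilled water or 2% Polysorbate 80 suspension. Daily group urine was collected. Pooled feces were digested in 1 N HCl (90 °C, 30 min). Liver and spleen were homogenized in saline. Iron was measured by atomic absorption and expressed as % change vs transfused controls.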

In data set [4] the test system is Mus musculus. Nature of the data set: BDF1 male mice were administered with the compound and number of survivors was determined at a dose 200 mg/kg peroral out of 10 tested. The format is functional. The settings on record: route oral. Put shortly:
(§3)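 Male BDF1 mice were iron-loaded by transfusion of canine red cells. The cells were heparinised, washed twice in isotonic saline and heated at 50 °C for 30 min. Dosing started two days after the last transfusion, once daily for 7 consecutive days. Compounds were given in distilled water or as a fine aqueous suspension with Polysorbate 80 (2% final). Toxic signs were recorded daily and survivors counted per group.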

The test system of data set [5] is Mus musculus. The data set can be described thus: BDF1 male mice were administered with the compound and number of survivors was determined at a dose 200 mg/kg ip out of 10 tested. To be noted: route intraperitoneal. Type of data set: functional. Put shortly: as §3
The test system of data set [6] is Mus musculus. Nature of the data set: BDF1 male mice were administered with 200 mg/kg po and percent change in iron levels was determined in Feces. Type of data set: functional. The procedure, abridged: as §1
Data set [7] has as its system Mus musculus. Nature of the data set: BDF1 male mice were administered with 200 mg/kg po and percent change in iron levels was determined in Liver. Type of data set: functional. The procedure, abridged:
as §1

Data set [8] has as its system Mus musculus. Nature of the data set: BDF1 male mice were administered with 200 mg/kg ip and percent change in iron levels was determined in Feces. The format is functional. To be noted: route intraperitoneal. Put shortly: as §2
Data set [9] concerns Mus musculus. Nature of the data set: BDF1 male mice were administered with 200 mg/kg ip and percent change in iron levels was determined in Urine. Type of data set: functional. To be noted: route intraperitoneal. The procedure, abridged:
as §2

Data set [10] concerns Mus musculus. The data set can be described thus: BDF1 male mice were administered with 200 mg/kg ip and percent change in iron levels was determined in Spleen. The format is functional. The settings on record: route intraperitoneal. The procedure, abridged:
as §2

Data set [11] deals with Mus musculus. Nature of the data set: BDF1 male mice were administered with 300 mg/kg intraperitoneally and percent change in iron levels was determined in Spleen. Type of data set: functional. To be noted: route intraperitoneal. The procedure, abridged: (§4)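 Male BDF1 mice were hypertransfused with washed, heat-treated (50 °C, 30 min) canine red cells. Starting 2 days after the last transfusion, they received one ip injection daily for 7 days, in distilled water or an aqueous suspension with Polysorbate 80 (2% final). Group urine was collected every 24 h. Feces were digested in 1 N HCl (90 °C, 30 min, triplicate). Liver and spleen were homogenized. Iron was measured by atomic absorption and reported as % change vs transfused controls.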

Data set [12] concerns Mus musculus. Nature of the data set: BDF1 male mice were administered with 300 mg/kg intraperitoneally and number of survivors was determined out of 10 tested. Type of data set: functional. The settings on record: route intraperitoneal. Put shortly: as §3
A short description of data set [13]: Compound was evaluated for lethal dose after intraperitoneal administration using iron overload rat model. Type of data set: toxicity, organism-based. To be noted: in vivo, ip.
In data set [14] the test system is Rattus norvegicus. The data set can be described thus: Percent change in iron levels was determined in feces using iron overload rat model where the route of administration is Intraperitoneal. The format is ADME, organism-based. The settings on record: in vivo, ip.
In data set [15] the test system is Rattus norvegicus. Nature of the data set: Percent change in iron levels was determined in feces using iron overload rat model where the route of administration is Peroral. The format is ADME, organism-based. The settings on record: in vivo, po.
Data set [16] has as its system Mus musculus. The data set can be described thus: BDF1 male mice were administered with 300 mg/kg intraperitoneally and percent change in iron levels was determined in Feces. The format is functional. The settings on record: route intraperitoneal. Put shortly: as §4
Data set [17] deals with Mus musculus. The data set can be described thus: BDF1 male mice were administered with 300 mg/kg intraperitoneally and percent change in iron levels was determined in Urine. To be noted: route intraperitoneal. Type of data set: functional. Put shortly:
as §4

For data set [18], the system named is Mus musculus. The data set can be described thus: BDF1 male mice were administered with 300 mg/kg intraperitoneally and percent change in iron levels was determined in liver. The settings on record: route intraperitoneal. Type of data set: functional. The procedure, abridged: as §4
The test system of data set [19] is Rattus norvegicus. The data set can be described thus: Percent change in iron levels was determined in urine using iron overload rat model where the route of administration is Intraperitoneal. Type of data set: ADME, organism-based. The settings on record: in vivo, ip.
The test system of data set [20] is Rattus norvegicus. Nature of the data set: Percent change in iron levels was determined in urine using iron overload rat model where the route of administration is Peroral. Type of data set: ADME, organism-based. The settings on record: in vivo, po.
For data set [21], the system named is Mus musculus. Nature of the data set: BDF1 male mice were administered with 129 mg/kg intraperitoneally and percent change in iron levels was determined in Feces. The format is functional. To be noted: route intraperitoneal. Put shortly: as §2
In data set [22] the test system is Mus musculus. The data set can be described thus: BDF1 male mice were administered with 129 mg/kg intraperitoneally and percent change in iron levels was determined in Urine. Type of data set: functional. To be noted: route intraperitoneal. The procedure, abridged:
as §2

Data set [23] has as its system Mus musculus. Nature of the data set: BDF1 male mice were administered with 129 mg/kg intraperitoneally and percent change in iron levels was determined in Spleen. The format is functional. The settings on record: route intraperitoneal. Put shortly: as §2
In data set [24] the test system is Mus musculus. The data set can be described thus: BDF1 male mice were administered with 129 mg/kg intraperitoneally and number of survivors was determined out 10 tested. The format is functional. The settings on record: route intraperitoneal. Put shortly:
as §3

Data set [25] deals with Mus musculus. The data set can be described thus: BDF1 male mice were administered with 129 mg/kg intraperitoneally and percent change in iron levels was determined in Liver. Type of data set: functional. To be noted: route intraperitoneal. The procedure, abridged: as §2

For the molecule `CC(C)(C)OC(=O)CN(CCN(CC(=O)OC(C)(C)C)Cc1ccccc1O)Cc1ccccc1O`, the Iron change in [1] was 5%; in [2], -27%; in data set [3], 10%; in data set [6], -13%; in data set [7] it was 6%; in data set [8], -1%. The Iron change in [9] is reported as -1%; in [10] it was -5%. Besides, the No. of survivors in [4] and in data set [5] was 10 each time.

Take `O=C(O)CN(Cc1ccccc1O)CC(O)CN(CC(=O)O)Cc1ccccc1O`: the Iron change in data set [11] is given as 6%; in data set [14], 255%; in data set [15] it was 20%; in data set [16] it was -32%; in [17], 127%; in [18] it was -50%. The Iron change in [19] amounted to 118%; in data set [20], 30%. Moreover, in data set [12], the No. of survivors was determined as 10. For the same molecule, the LD50 in data set [13] is at least 800 mg/kg.

Take `O=C([O-])CN(CCN(CC(=O)[O-])c1ccccc1O)c1ccccc1O.[Li+].[Li+]`: the Iron change in data set [21] was -38%; in [22], 28%; in data set [23], -7%; in data set [25], -49%. Moreover, the No. of survivors in data set [24] is on record as 9.
